Data published in ChEMBL document CHEMBL1147678, “Discovery of a potent, nonpolyglutamatable inhibitor of glycinamide ribonucleotide transformylase” (J Med Chem, 2006).

Legend:
[1] = biological target: T1, Trifunctional purine biosynthetic protein adenosine-3 (Homo sapiens, UniProt P22102); assay: Inhibition of human recombinant GAR Tfase
T1 sequence (P22102 whole entry): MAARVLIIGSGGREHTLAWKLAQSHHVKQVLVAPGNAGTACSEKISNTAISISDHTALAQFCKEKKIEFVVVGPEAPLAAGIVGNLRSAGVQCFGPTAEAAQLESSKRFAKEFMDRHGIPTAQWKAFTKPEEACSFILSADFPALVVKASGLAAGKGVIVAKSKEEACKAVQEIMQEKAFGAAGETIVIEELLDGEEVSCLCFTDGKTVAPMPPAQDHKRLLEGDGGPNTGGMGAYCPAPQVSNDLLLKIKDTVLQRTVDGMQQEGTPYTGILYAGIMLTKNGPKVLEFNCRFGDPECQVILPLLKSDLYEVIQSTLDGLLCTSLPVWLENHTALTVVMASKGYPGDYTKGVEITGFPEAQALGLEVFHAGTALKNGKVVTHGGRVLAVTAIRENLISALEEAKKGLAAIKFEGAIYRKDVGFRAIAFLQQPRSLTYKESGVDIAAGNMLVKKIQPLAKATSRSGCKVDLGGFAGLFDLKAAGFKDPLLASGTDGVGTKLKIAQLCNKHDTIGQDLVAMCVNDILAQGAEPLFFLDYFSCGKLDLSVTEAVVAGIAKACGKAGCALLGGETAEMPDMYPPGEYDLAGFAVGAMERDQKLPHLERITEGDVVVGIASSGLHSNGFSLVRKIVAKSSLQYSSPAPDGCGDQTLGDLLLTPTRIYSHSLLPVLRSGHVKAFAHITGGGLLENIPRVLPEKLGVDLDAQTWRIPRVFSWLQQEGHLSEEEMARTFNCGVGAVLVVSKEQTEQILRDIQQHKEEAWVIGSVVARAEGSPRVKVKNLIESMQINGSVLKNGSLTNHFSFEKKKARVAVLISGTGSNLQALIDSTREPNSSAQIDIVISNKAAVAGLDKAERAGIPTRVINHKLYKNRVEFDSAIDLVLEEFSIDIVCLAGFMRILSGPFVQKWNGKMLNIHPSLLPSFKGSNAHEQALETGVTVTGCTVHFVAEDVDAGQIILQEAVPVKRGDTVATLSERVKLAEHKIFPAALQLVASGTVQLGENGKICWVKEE

[2] = biological target: Bifunctional purine biosynthesis protein ATIC (Homo sapiens, UniProt P31939); assay: Inhibition of human recombinant AICAR Tfase
Outline: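 Recombinant human AICAR Tfase assayed by a previously described method. Reaction kinetics were followed for 2 min after initiation. Ki was derived from Dixon plots.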

[3] = system: CCRF-CEM; assay: Antiproliferative activity against human CCRF-CEM cell line; type: functional, cell-based
Outline: (§1)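 CCRF-CEM human leukemia cells (parental or variant line) were continuously exposed to the test compounds for 72 h, and growth inhibition was then measured.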

[4] = system: CCRF-CEM; assay: Antiproliferative activity against human CCRF-CEM cell line in presence of thymidine; type: functional, cell-based
[5] = system: CCRF-CEM; assay: Antiproliferative activity against human CCRF-CEM cell line in presence of hypoxanthine; type: functional, cell-based
[6] = system: CCRF-CEM; assay: Antiproliferative activity against FPGS-deficient CCRF-CEM cell line; type: functional, cell-based; settings: Homo sapiens; outline: as §1
[7] = system: CCRF-CEM; assay: Antiproliferative activity against reduced folate carrier-deficient CCRF-CEM cell line; type: functional, cell-based; settings: Homo sapiens; outline: as §1

Chain of Bifunctional purine biosynthesis protein ATIC (P31939 whole entry): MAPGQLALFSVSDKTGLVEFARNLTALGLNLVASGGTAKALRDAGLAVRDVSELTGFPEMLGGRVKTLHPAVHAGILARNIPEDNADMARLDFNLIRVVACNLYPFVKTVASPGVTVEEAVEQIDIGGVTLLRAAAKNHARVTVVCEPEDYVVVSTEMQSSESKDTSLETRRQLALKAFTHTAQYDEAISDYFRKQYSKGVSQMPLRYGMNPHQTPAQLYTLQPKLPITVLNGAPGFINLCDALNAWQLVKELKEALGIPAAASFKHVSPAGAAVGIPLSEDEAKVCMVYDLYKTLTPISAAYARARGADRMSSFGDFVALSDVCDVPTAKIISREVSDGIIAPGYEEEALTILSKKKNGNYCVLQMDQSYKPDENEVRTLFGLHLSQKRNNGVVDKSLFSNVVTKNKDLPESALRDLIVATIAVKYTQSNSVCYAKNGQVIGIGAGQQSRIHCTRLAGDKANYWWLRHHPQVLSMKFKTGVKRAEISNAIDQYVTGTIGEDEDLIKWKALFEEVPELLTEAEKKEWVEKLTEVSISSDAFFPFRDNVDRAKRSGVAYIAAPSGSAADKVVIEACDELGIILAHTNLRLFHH

SMILES	Ki [1]	Ki [2]	IC50 [3]	IC50 [4]	IC50 [5]	IC50 [6]	IC50 [7]
Nc1nc(N)c(CCCC(C(=O)C(F)(F)F)c2ccc(C(=O)NCC(=O)O)cc2)c(O)n1 (stereo unspecified)	21 µM	> 100 µM	> 100 µM	> 100 µM	> 100 µM	> 100 µM	> 100 µM
Nc1nc(N)c(CCCC(C(=O)C(F)(F)F)c2ccc(C(=O)NC(CCC(=O)O)C(=O)O)cc2)c(O)n1 (stereo unspecified)	–	> 100 µM	0.016 µM	0.017 µM	> 100 µM	> 100 µM	> 100 µM
Nc1nc(N)c(CCCC(C(=O)C(F)(F)F)c2ccc(C(=O)NCc3nnn[nH]3)cc2)c(=O)[nH]1 (stereo unspecified)	5 µM	> 100 µM	10 µM	30 µM	> 100 µM	40 µM	30 µM
Nc1nc(N)c(CCCC(C(=O)C(F)(F)F)c2ccc(C(=O)N[C@@H](CCc3nnn[nH]3)C(=O)O)cc2)c(=O)[nH]1 (stereo partly specified)	0.13 µM	46 µM	0.04 µM	0.09 µM	> 100 µM	0.05 µM	10 µM
Nc1nc2c(c(=O)[nH]1)C[C@@H](CCc1ccc(C(=O)N[C@@H](CCC(=O)O)C(=O)O)cc1)CN2 [LOMETREXOL]	–	> 100 µM	0.2 µM	–	> 100 µM	25 µM	–
